Article PMC11318567 (Computational and Structural Biotechnology Journal, 2024)

Legend:
human topo IIβ = human topo IIβ (Homo sapiens, UniProt Q02880); experiment: Human topo IIβ-mediated decatenation assay; assay type: biochemical
human topo IIα [1] = biological target: T1, human topo IIα (Homo sapiens, UniProt P11388); experiment: Human topoisomerase IIα-mediated cleavage assay; assay type: biochemical; conditions: 7.8-125 μM
human topo IIα [2] = biological target: T1, human topo IIα; experiment: Human topo IIα competitive cleavage assay; assay type: biochemical; conditions: in the presence of 50 μM etoposide
wheatgerm topo I = experiment: Wheatgerm topo I unwinding assay; assay type: biochemical, wheat germ; conditions: 7.8, 15.6, 31.25, 125 μM
In short: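 Wheat germ topo I plasmid unwinding run in duplicate at 7.8, 15.6, 31.25 and 125 µM test compound, with the intercalator m-AMSA as positive control.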

human topo II = human topo II (Homo sapiens, UniProt P11388); experiment: Competitive ATPase assay; assay type: biochemical; conditions: IC50 versus ATP concentration
Sequence of human topo II (P11388 whole entry): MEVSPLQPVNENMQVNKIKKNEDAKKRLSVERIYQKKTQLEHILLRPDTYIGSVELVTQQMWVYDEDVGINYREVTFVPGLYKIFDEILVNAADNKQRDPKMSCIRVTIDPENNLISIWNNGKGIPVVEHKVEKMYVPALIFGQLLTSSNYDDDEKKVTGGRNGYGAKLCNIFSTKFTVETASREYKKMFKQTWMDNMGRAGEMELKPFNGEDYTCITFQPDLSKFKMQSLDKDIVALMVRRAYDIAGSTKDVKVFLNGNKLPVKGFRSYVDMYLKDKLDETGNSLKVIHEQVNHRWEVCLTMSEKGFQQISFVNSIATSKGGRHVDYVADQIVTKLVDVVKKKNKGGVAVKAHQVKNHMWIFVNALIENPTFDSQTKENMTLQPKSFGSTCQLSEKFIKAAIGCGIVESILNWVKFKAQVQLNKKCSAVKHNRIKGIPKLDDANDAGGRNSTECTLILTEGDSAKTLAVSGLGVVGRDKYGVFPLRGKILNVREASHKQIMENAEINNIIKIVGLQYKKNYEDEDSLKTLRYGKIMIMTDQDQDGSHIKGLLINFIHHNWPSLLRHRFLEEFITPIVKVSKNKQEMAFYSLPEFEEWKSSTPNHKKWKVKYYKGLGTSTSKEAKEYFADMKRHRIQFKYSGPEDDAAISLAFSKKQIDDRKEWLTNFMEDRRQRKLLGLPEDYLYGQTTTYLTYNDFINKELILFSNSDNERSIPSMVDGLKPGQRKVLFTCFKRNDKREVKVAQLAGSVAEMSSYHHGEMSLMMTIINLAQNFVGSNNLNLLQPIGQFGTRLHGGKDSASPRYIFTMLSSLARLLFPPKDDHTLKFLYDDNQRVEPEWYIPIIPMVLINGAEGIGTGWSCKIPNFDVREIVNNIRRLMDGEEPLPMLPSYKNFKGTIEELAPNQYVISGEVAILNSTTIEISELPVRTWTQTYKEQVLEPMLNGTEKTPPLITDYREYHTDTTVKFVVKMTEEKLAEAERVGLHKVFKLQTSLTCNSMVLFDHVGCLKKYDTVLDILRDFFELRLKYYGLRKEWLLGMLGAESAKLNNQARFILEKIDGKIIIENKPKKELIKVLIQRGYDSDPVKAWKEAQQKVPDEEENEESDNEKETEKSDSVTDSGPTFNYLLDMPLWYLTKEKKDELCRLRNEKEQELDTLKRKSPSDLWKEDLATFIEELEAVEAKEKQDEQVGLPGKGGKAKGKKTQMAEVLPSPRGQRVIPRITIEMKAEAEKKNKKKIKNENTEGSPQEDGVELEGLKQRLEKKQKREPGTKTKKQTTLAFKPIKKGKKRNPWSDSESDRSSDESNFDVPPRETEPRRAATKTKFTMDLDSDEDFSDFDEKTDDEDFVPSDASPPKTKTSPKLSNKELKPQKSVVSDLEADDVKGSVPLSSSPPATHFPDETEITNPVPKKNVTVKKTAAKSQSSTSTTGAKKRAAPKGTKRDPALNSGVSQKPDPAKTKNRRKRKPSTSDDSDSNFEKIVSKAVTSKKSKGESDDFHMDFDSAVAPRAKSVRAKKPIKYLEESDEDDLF
In short: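 NADH-coupled ATPase (pyruvate kinase/lactate dehydrogenase, phosphoenolpyruvate) with human topo II at 14 nM final and linear pBR322. Buffer was 20 mM Tris-HCl, 5 mM Mg acetate, 125 mM K acetate, 2 mM DTT, pH 7.9. Compound in DMSO went in before enzyme, then a 10–15 min OD340 pre-run. ATP was added at varying concentrations and OD340 followed for up to 30 min at 37 °C, in duplicate. Hydrolysis rates vs ATP gave IC50 at each ATP level.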

[3] = biological target: ATPase domain of topo IIα (Homo sapiens, UniProt P11388); experiment: 1H STD NMR experiments; assay type: binding; conditions: protein:ligand ratio 1:100
Sequence of ATPase domain of topo IIα (P11388 1-453 limits assumed): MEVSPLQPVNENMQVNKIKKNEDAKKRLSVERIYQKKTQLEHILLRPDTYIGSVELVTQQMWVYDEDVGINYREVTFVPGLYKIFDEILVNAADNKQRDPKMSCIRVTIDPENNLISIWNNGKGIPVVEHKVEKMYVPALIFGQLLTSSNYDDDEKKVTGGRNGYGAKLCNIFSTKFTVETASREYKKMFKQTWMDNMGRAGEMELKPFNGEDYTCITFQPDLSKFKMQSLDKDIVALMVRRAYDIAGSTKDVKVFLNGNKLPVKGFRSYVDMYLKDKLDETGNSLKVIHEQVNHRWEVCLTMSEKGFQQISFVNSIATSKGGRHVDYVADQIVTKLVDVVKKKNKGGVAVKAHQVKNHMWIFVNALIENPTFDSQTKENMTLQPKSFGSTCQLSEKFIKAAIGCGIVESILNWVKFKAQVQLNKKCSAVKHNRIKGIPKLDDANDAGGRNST
In short: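 Runs were at 600 MHz, 25 °C, with a 100 ms T₁ρ filter. On-resonance saturation was at −0.727 ppm and off-resonance at 30 ppm. Saturation was 0.5 or 1 s depending on compound, with relaxation delay 4 or 1.5 s. Epitope maps come from STD amplification factors.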

[4] = Solubility as observed during preparation for assays; assay type: physicochemical
[5] = test system: NCI-60 human cancer cell lines; experiment: NCI-60 screening, whole panel; assay type: cell-based; conditions: 10 µM
B-Raf = B-Raf (Homo sapiens, UniProt P15056); experiment: KinaseProfiler kinase activity assay; assay type: biochemical
In short: (§1)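 Radiometric kinase assay of test compound at 10 µM, added first from a 50× DMSO stock with no pre-incubation. Kinase was diluted in 45 mM TRIS, 0.4 mM EGTA, 18 mM DTT, 0.02 % Triton X-100, 1 mM sodium orthovanadate, 1 mM β-glycerophosphate, 2 % glycerol. Solvent wells (2 % DMSO) gave 100 % activity. Staurosporine blank wells defined 0 % activity.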

CDK1/cyclinB = CDK1/cyclinB (Homo sapiens, UniProt P06493); experiment: KinaseProfiler kinase activity assay; assay type: biochemical
Sequence of CDK1/cyclinB (P14635 whole entry): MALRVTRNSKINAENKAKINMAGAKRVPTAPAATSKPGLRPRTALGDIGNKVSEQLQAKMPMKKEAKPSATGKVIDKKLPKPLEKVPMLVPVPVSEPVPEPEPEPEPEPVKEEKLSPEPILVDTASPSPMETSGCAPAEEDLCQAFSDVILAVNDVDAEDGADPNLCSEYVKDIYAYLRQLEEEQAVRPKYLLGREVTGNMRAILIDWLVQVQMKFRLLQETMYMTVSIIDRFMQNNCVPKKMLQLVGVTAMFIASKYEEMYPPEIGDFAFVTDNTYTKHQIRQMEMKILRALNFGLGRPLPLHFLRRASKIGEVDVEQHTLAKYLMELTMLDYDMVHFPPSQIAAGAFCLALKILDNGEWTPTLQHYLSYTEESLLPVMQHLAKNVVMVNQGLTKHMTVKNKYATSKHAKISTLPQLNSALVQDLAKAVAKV
Sequence of CDK1/cyclinB (P06493 whole entry): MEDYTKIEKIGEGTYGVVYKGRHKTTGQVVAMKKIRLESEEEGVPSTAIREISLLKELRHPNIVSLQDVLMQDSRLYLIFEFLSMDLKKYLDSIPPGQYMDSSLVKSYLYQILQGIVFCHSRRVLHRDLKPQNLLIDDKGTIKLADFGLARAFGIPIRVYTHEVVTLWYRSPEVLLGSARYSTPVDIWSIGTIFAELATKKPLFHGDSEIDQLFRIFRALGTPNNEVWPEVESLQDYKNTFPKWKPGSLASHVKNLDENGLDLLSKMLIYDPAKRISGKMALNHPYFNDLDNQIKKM
In short: (§2)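 Radiometric kinase activity assay. Test compound was made as a 50× stock in 100 % DMSO and added first to 10 µM, with no pre-incubation before reaction start. Kinase was prepared in 20 mM MOPS, 1 mM EDTA, 0.01 % Brij-35, 5 % glycerol, 0.1 % β-mercaptoethanol, 1 mg/mL BSA. Full-activity wells had 2 % DMSO without compound. Blank wells with staurosporine set 0 % activity.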

cKit = cKit (Homo sapiens, UniProt P10721); experiment: KinaseProfiler kinase activity assay; assay type: biochemical
In short: as §2

c-RAF = c-RAF (Homo sapiens, UniProt P04049); experiment: KinaseProfiler kinase activity assay; assay type: biochemical
In short: as §1

EGFR = EGFR (Homo sapiens, UniProt P00533); experiment: KinaseProfiler kinase activity assay; assay type: biochemical
Sequence of EGFR (P00533 25-1210): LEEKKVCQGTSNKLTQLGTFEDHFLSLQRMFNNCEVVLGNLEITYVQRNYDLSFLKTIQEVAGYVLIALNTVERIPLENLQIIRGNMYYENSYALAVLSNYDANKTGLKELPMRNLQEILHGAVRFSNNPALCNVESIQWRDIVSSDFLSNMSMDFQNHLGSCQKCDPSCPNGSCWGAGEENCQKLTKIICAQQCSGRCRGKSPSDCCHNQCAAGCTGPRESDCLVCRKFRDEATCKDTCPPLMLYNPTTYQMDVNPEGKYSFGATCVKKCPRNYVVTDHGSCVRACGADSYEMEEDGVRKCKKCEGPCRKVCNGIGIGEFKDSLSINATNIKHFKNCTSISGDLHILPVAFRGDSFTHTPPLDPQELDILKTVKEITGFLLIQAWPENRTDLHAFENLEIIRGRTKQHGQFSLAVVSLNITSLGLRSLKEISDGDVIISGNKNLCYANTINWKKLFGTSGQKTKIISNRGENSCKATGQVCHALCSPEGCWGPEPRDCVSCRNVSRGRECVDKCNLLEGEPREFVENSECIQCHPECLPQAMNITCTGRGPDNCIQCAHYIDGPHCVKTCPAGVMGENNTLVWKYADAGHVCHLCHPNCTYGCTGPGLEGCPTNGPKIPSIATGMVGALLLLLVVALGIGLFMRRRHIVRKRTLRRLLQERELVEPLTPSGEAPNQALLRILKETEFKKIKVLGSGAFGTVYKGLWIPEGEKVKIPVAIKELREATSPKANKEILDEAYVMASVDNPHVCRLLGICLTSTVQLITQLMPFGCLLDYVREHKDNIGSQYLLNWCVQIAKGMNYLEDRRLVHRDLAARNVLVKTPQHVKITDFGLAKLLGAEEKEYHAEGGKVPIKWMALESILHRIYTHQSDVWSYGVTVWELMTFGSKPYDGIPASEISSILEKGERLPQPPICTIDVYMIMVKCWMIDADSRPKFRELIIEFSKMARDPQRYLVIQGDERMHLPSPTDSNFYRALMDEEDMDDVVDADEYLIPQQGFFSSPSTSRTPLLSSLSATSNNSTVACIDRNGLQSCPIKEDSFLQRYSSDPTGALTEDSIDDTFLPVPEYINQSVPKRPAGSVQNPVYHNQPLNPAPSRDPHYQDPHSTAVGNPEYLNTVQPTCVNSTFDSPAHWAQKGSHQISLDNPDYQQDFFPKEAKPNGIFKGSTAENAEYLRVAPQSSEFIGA
In short: as §2

FGFR1 = FGFR1 (Homo sapiens, UniProt P11362); experiment: KinaseProfiler kinase activity assay; assay type: biochemical
Sequence of FGFR1 (P11362 22-822): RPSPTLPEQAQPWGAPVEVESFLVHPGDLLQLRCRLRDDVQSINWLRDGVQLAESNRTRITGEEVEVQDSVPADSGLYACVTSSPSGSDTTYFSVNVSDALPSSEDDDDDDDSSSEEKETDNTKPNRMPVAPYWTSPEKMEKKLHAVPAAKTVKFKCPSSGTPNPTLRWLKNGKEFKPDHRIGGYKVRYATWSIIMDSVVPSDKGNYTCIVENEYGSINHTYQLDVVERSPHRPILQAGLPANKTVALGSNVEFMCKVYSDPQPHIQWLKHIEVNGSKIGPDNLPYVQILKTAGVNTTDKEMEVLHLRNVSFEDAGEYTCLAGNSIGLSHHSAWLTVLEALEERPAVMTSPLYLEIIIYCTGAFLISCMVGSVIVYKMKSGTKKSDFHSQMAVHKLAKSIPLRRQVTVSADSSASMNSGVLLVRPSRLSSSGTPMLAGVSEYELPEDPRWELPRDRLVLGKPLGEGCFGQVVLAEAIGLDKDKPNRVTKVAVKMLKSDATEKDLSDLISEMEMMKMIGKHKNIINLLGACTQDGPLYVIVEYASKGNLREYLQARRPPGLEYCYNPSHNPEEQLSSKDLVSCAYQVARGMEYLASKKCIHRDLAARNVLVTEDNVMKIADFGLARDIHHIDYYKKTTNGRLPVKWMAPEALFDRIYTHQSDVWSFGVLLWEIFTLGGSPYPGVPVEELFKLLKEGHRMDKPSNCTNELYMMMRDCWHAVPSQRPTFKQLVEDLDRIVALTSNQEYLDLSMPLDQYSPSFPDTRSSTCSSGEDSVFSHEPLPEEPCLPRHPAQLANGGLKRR
In short: as §2

FGFR3 = FGFR3 (Homo sapiens, UniProt P22607); experiment: KinaseProfiler kinase activity assay; assay type: biochemical
In short: as §2

Flt1 = Flt1 (Homo sapiens, UniProt P17948); experiment: KinaseProfiler kinase activity assay; assay type: biochemical
Flt3 = Flt3 (Homo sapiens, UniProt P36888); experiment: KinaseProfiler kinase activity assay; assay type: biochemical
Fms = Fms (Homo sapiens, UniProt P07333); experiment: KinaseProfiler kinase activity assay; assay type: biochemical
IGF-1R = IGF-1R (Homo sapiens, UniProt P08069); experiment: KinaseProfiler kinase activity assay; assay type: biochemical
JAK2 = JAK2 (Homo sapiens, UniProt O60674); experiment: KinaseProfiler kinase activity assay; assay type: biochemical
MEKK3 = MEKK3 (Homo sapiens, UniProt Q99759); experiment: KinaseProfiler kinase activity assay; assay type: biochemical
In short: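 Kinase was prepared in 50 mM HEPES, 1 mM EDTA, 10 mM DTT, 0.01 % Brij-35. Activity was measured radiometrically with 10 µM test compound added first from a 50× DMSO stock, without pre-incubation. Activity is expressed relative to 2 % DMSO control wells (100 %) and staurosporine blank wells (0 %).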

PDGFRα = PDGFRα (Homo sapiens, UniProt P16234); experiment: KinaseProfiler kinase activity assay; assay type: biochemical
In short: as §2

PKA = PKA (Homo sapiens, UniProt P17612); experiment: KinaseProfiler kinase activity assay; assay type: biochemical
In short: as §2

PKBα = PKBα (Homo sapiens, UniProt P31749); experiment: KinaseProfiler kinase activity assay; assay type: biochemical
In short: as §2

Ret = Ret (Homo sapiens, UniProt P07949); experiment: KinaseProfiler kinase activity assay; assay type: biochemical
In short: as §2

Src(1-530) = Src(1-530) (Homo sapiens, UniProt P12931); experiment: KinaseProfiler kinase activity assay; assay type: biochemical
In short: as §2

ATM = ATM (Homo sapiens, UniProt Q13315); experiment: KinaseProfiler kinase activity assay; assay type: biochemical
In short: (§3)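 Radiometric activity assay with 10 µM test compound, added first from a 50× stock in 100 % DMSO, with no compound–kinase pre-incubation. Full activity came from 2 % DMSO wells without compound. The 0 % baseline came from a reference inhibitor: KU55933 for ATM, PI-103 for DNA-PK.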

DNA-PK = DNA-PK (Homo sapiens, UniProt P78527); experiment: KinaseProfiler kinase activity assay; assay type: biochemical
In short: as §3

[6] = test system: panel of 20 human protein kinases; experiment: KinaseProfiler, whole panel; assay type: biochemical; conditions: 10 µM

T1 sequence (P11388 whole entry): as the sequence (P11388 whole entry) above

For `O=c1nc(SCc2cc(F)cc(C(F)(F)F)c2)nc(SCc2ccc3sccc3c2)[nH]1` [Compound 24, 6-((Benzo[b]thiophen-5-ylmethyl)thio)−4-((3-fluoro-5-(trifluoromethyl)benzyl)thio)−1,3,5-triazin-2(1H)-one], the IC50 (human topo IIβ) was 9.9 ± 0.4 µM, the “linear plasmid in the cleavage assay (in words)” value (human topo IIα [1]) was “a low level of linear plasmid was detected at 15.6 μM and above” and the “linear product in the competitive cleavage assay (in words)” value (human topo IIα [2]) was “appeared to reduce the linear product of the etoposide-topoIIα cleavage complex at lower concentrations”. For the same compound, the “unwinding / intercalation (in words)” value (wheatgerm topo I) was “inhibitors rather than intercalators”, the “mode of inhibition with respect to ATP (in words)” value (human topo II) was “no noticeable decrease in IC50 values” and the “interaction with the ATPase domain of topo IIα by STD NMR (in words)” value [3] was “confirmed the interaction”. The “solubility (in words)” value [4] was “more soluble compared to the benzyl-substituted analogues”, the “cytotoxic activity in NCI-60 (in words)” value [5] was “marginal cytotoxicity in several leukemia cell lines” and the activity at 10 µM (B-Raf) was 93%. It also gave an activity at 10 µM (CDK1/cyclinB) of 124%, an activity at 10 µM (cKit) of 99% and an activity at 10 µM (c-RAF) of 110%. The activity at 10 µM (EGFR) was 100%, the activity at 10 µM (FGFR1) was 90% and the activity at 10 µM (FGFR3) was 92%. For the same compound, the activity at 10 µM (Flt1) was 93%, the activity at 10 µM (Flt3) was 93% and the activity at 10 µM (Fms) was 77%. It also gave an activity at 10 µM (IGF-1R) of 92%, an activity at 10 µM (JAK2) of 107% and an activity at 10 µM (MEKK3) of 87%. For the same compound, the activity at 10 µM (PDGFRα) was 106%, the activity at 10 µM (PKA) was 86% and the activity at 10 µM (PKBα) was 105%. The activity at 10 µM (Ret) was 91%, the activity at 10 µM (Src(1-530)) was 127% and the activity at 10 µM (ATM) was 86%. For the same compound, the activity at 10 µM (DNA-PK) was 83% and the “inhibition of the panel of 20 human protein kinases (in words)” value [6] was “no significant inhibitory effect was observed”.
